This note sets out measurements from ChEMBL document CHEMBL1131619, “32-Ascomycinyloxyacetic acid derived immunosuppressants. Independence of immunophilin binding and immunosuppressive potency” (J Med Chem, 1998).

By pIC50 is commonly meant the IC50 on a negative log10 scale, so that one unit is a factor of ten. Higher therefore signals a low IC50. By ED50 is commonly meant the dose that gives a 50% effect, or the effect in half of the subjects. A lower ED50 goes with greater potency.

The species named for test [1] is Homo sapiens. Nature of the test: Inhibition of human mixed lymphocyte response (MLR). The class given is functional. In a few lines:
(§1)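 IC50 values are reported as mean ± SD for the stated number of determinations, using human cells or protein.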

Test [2] deals with Peptidyl-prolyl cis-trans isomerase FKBP1A (Homo sapiens, UniProt P62942). Nature of the test: Inhibitory binding activity against human Immunophilin-FK-506 binding protein 12. In a few lines:
as §1

For test [3], the system named is Rattus norvegicus. Nature of the test: Inhibition of rat popliteal lymph node (PLN) hyperplasia when given ip. Format: functional. In a few lines:
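Popliteal lymph node hyperplasia is induced in Lewis rats by Brown Norway rat cells, and its inhibition is measured.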

Each structure is given as a SMILES string. pIC50: −log10 of the molar value. Bounds are passed on as bounds.

Sequence of Peptidyl-prolyl cis-trans isomerase FKBP1A (P62942 whole entry): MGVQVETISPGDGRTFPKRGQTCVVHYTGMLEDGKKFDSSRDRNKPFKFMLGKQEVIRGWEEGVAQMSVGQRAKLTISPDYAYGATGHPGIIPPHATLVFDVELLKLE

In the case of `CC[C@@H]1/C=C(\C)C[C@H](C)C[C@H](OC)[C@H]2O[C@@](O)(C(=O)C(=O)N3CCCC[C@H]3C(=O)O[C@H](/C(C)=C/C3CC[C@@H](OCC(=O)Nc4ccc(Cl)c(Cl)c4)[C@H](OC)C3)[C@H](C)[C@@H](O)CC1=O)[C@H](C)C[C@@H]2OC` (some centres undefined), the results for the pIC50 in test [1] and in test [2] were 9.26 and 6.30, respectively.

`CC[C@@H]1/C=C(\C)C[C@H](C)C[C@H](OC)[C@H]2O[C@@](O)(C(=O)C(=O)N3CCCC[C@H]3C(=O)O[C@H](/C(C)=C/C3CC[C@@H](OCC(=O)NCCc4ccccc4)[C@H](OC)C3)[C@H](C)[C@@H](O)CC1=O)[C@H](C)C[C@@H]2OC` (some centres undefined) returned an ED50 in test [3] of more than 3 mg/kg/day. Moreover, the pIC50 in test [1] was 9.47; in test [2], 7.89.

Take `CC[C@@H]1/C=C(\C)C[C@H](C)C[C@H](OC)[C@H]2O[C@@](O)(C(=O)C(=O)N3CCCC[C@H]3C(=O)O[C@H](/C(C)=C/C3CC[C@@H](OCC(=O)Nc4cccnc4)[C@H](OC)C3)[C@H](C)[C@@H](O)CC1=O)[C@H](C)C[C@@H]2OC` (some centres undefined): the pIC50 in test [1] is 10.00; in test [2], 8.48.

`CO[C@H]1C[C@@H]2CC[C@@H](C)[C@@](O)(O2)C(=O)C(=O)N2CCCC[C@H]2C(=O)O[C@H]([C@H](C)C[C@@H]2CC[C@@H](O)[C@H](OC)C2)CC(=O)[C@H](C)/C=C(\C)[C@@H](O)[C@@H](OC)C(=O)[C@H](C)C[C@H](C)/C=C/C=C/C=C/1C` [SIROLIMUS]: the ED50 in test [3] stood at 2.1 mg/kg/day. Moreover, in test [1], the pIC50 was 8.90.

For the compound `CC[C@@H]1/C=C(\C)C[C@H](C)C[C@H](OC)[C@H]2O[C@@](O)(C(=O)C(=O)N3CCCC[C@H]3C(=O)O[C@H](/C(C)=C/C3CC[C@@H](OCC(=O)Nc4ccc(C)cc4)[C@H](OC)C3)[C@H](C)[C@@H](O)CC1=O)[C@H](C)C[C@@H]2OC` (some centres undefined), the pIC50 was 10.70 in test [1] and 7.15 in test [2].

In turn, `CC[C@@H]1/C=C(\C)C[C@H](C)C[C@H](OC)[C@H]2O[C@@](O)(C(=O)C(=O)N3CCCC[C@H]3C(=O)O[C@H](/C(C)=C/C3CC[C@@H](OCC(N)=O)[C@H](OC)C3)[C@H](C)[C@@H](O)CC1=O)[C@H](C)C[C@@H]2OC` (some centres undefined) gave an ED50 in test [3] of 0.3 mg/kg/day. Further, the pIC50 in test [1] was 9.89; in test [2] it was 9.22.

`CCOC(=O)CO[C@@H]1CCC(/C=C(\C)[C@H]2OC(=O)[C@@H]3CCCCN3C(=O)C(=O)[C@]3(O)O[C@H]([C@@H](OC)C[C@@H](C)C/C(C)=C/[C@@H](CC)C(=O)C[C@H](O)[C@H]2C)[C@@H](OC)C[C@H]3C)C[C@H]1OC` (some centres undefined) displayed an ED50 in test [3] of more than 3 mg/kg/day. The negative logarithm of the IC50 (pIC50) in test [1] was 9.04; in test [2], 8.03.

`CC[C@@H]1/C=C(\C)C[C@H](C)C[C@H](OC)[C@H]2O[C@@](O)(C(=O)C(=O)N3CCCC[C@H]3C(=O)O[C@H](/C(C)=C/C3CC[C@@H](OCC(=O)N(C)CCc4ccccc4)[C@H](OC)C3)[C@H](C)[C@@H](O)CC1=O)[C@H](C)C[C@@H]2OC` (some centres undefined): the ED50 in test [3] is more than 3 mg/kg/day. Besides, the negative-log IC50 (pIC50) in test [1] was 9.19; in test [2], 9.40.

In test [3], `CC[C@@H]1/C=C(\C)C[C@H](C)C[C@H](OC)[C@H]2O[C@@](O)(C(=O)C(=O)N3CCCC[C@H]3C(=O)O[C@H](/C(C)=C/C3CC[C@@H](OCC(=O)N(C)c4ccccc4)[C@H](OC)C3)[C@H](C)[C@@H](O)CC1=O)[C@H](C)C[C@@H]2OC` (some centres undefined) registered a 50% effective dose (ED50) of 1.9 mg/kg/day. Also, the figures for the pIC50 in test [1] and in test [2] were 9.59 and 8.54, respectively.

For the compound `CC[C@@H]1/C=C(\C)C[C@H](C)C[C@H](OC)[C@H]2O[C@@](O)(C(=O)C(=O)N3CCCC[C@H]3C(=O)O[C@H](/C(C)=C/C3CC[C@@H](OCC(=O)N(C)Cc4ccccc4)[C@H](OC)C3)[C@H](C)[C@@H](O)CC1=O)[C@H](C)C[C@@H]2OC` (some centres undefined), the median effective dose (ED50) in test [3] is more than 3 mg/kg/day. Further, the pIC50 in test [1] was 10.05; in test [2], 8.25.

As for `CC[C@@H]1/C=C(\C)C[C@H](C)C[C@H](OC)[C@H]2O[C@@](O)(C(=O)C(=O)N3CCCC[C@H]3C(=O)O[C@H](/C(C)=C/C3CC[C@@H](OCC(=O)Nc4ccccn4)[C@H](OC)C3)[C@H](C)[C@@H](O)CC1=O)[C@H](C)C[C@@H]2OC` (some centres undefined), the negative-log IC50 (pIC50) in test [1] was 10.30; in test [2], 8.62.

In test [3], `C=CC[C@@H]1/C=C(\C)C[C@H](C)C[C@H](OC)[C@H]2O[C@@](O)(C(=O)C(=O)N3CCCC[C@H]3C(=O)O[C@H](/C(C)=C/[C@@H]3CC[C@@H](O)[C@H](OC)C3)[C@H](C)[C@@H](O)CC1=O)[C@H](C)C[C@@H]2OC` [TACROLIMUS ANHYDROUS] came in with an ED50 of 0.1 mg/kg/day. Besides, in test [1], the pIC50 was 9.32.

For the compound `CC[C@@H]1/C=C(\C)C[C@H](C)C[C@H](OC)[C@H]2O[C@@](O)(C(=O)C(=O)N3CCCC[C@H]3C(=O)O[C@H](/C(C)=C/C3CC[C@@H](OCC(=O)NC4CCCCC4)[C@H](OC)C3)[C@H](C)[C@@H](O)CC1=O)[C@H](C)C[C@@H]2OC` (some centres undefined), the pIC50 was 9.33 in test [1] and 8.70 in test [2].

`CC[C@@H]1/C=C(\C)C[C@H](C)C[C@H](OC)[C@H]2O[C@@](O)(C(=O)C(=O)N3CCCC[C@H]3C(=O)O[C@H](/C(C)=C/C3CC[C@@H](OCC(=O)NCc4ccccc4)[C@H](OC)C3)[C@H](C)[C@@H](O)CC1=O)[C@H](C)C[C@@H]2OC` (some centres undefined) showed an ED50 in test [3] of 1.2 mg/kg/day. Also, the figures for the pIC50 in test [1] and in test [2] were 9.10 and 7.32, respectively.

Consider `CC[C@@H]1/C=C(\C)C[C@H](C)C[C@H](OC)[C@H]2O[C@@](O)(C(=O)C(=O)N3CCCC[C@H]3C(=O)O[C@H](/C(C)=C/C3CC[C@@H](OCC(=O)Nc4cccc(C(F)(F)F)c4)[C@H](OC)C3)[C@H](C)[C@@H](O)CC1=O)[C@H](C)C[C@@H]2OC` (some centres undefined), for which the pIC50 in test [1] is 9.85; in test [2], 6.33.

Turning to `CC[C@@H]1/C=C(\C)C[C@H](C)C[C@H](OC)[C@H]2O[C@@](O)(C(=O)C(=O)N3CCCC[C@H]3C(=O)O[C@H](/C(C)=C/C3CC[C@@H](OCC(=O)Nc4cccc(F)c4)[C@H](OC)C3)[C@H](C)[C@@H](O)CC1=O)[C@H](C)C[C@@H]2OC` (some centres undefined), the negative logarithm of the IC50 (pIC50) is 9.80 in test [1] and 6.74 in test [2].

Take `CC[C@@H]1/C=C(\C)C[C@H](C)C[C@H](OC)[C@H]2O[C@@](O)(C(=O)C(=O)N3CCCC[C@H]3C(=O)O[C@H](/C(C)=C/C3CC[C@@H](OCC(=O)O)[C@H](OC)C3)[C@H](C)[C@@H](O)CC1=O)[C@H](C)C[C@@H]2OC` (some centres undefined): the ED50 in test [3] was more than 3 mg/kg/day. In addition, the pIC50 in test [1] was 6.85; in test [2] it was 8.40.

In the case of `CC[C@@H]1/C=C(\C)C[C@H](C)C[C@H](OC)[C@H]2O[C@@](O)(C(=O)C(=O)N3CCCC[C@H]3C(=O)O[C@H](/C(C)=C/C3CC[C@@H](OCC(=O)Nc4ccc(F)cc4)[C@H](OC)C3)[C@H](C)[C@@H](O)CC1=O)[C@H](C)C[C@@H]2OC` (some centres undefined), the pIC50 was 10.52 in test [1] and 7.34 in test [2].

On to `CC[C@@H]1/C=C(\C)C[C@H](C)C[C@H](OC)[C@H]2O[C@@](O)(C(=O)C(=O)N3CCCCC3C(=O)O[C@H](/C(C)=C/C3CC[C@@H](OCC(=O)OCc4ccccc4)[C@H](OC)C3)[C@H](C)[C@@H](O)CC1=O)[C@H](C)C[C@@H]2OC` (some centres undefined), for which the ED50 in test [3] was more than 3 mg/kg/day. In addition, the negative logarithm of the IC50 (pIC50) in test [1] was 8.12; in test [2] it was 7.17.

As for `CC[C@@H]1/C=C(\C)C[C@H](C)C[C@H](OC)[C@H]2O[C@@](O)(C(=O)C(=O)N3CCCC[C@H]3C(=O)O[C@H](/C(C)=C/C3CC[C@@H](OCC(=O)Nc4ccc(O)cc4)[C@H](OC)C3)[C@H](C)[C@@H](O)CC1=O)[C@H](C)C[C@@H]2OC` (some centres undefined), the pIC50 was 9.85 in test [1] and 7.80 in test [2].

For `CC[C@@H]1/C=C(\C)C[C@H](C)C[C@H](OC)[C@H]2O[C@@](O)(C(=O)C(=O)N3CCCC[C@H]3C(=O)O[C@H](/C(C)=C/C3CC[C@@H](OCC(=O)Nc4ccccc4)[C@H](OC)C3)[C@H](C)[C@@H](O)CC1=O)[C@H](C)C[C@@H]2OC` (some centres undefined), the 50% effective dose (ED50) in test [3] amounted to 1.4 mg/kg/day. Also, the negative logarithm of the IC50 (pIC50) in test [1] was 9.54; in test [2], 6.77.

In the case of `CC[C@@H]1/C=C(\C)C[C@H](C)C[C@H](OC)[C@H]2O[C@@](O)(C(=O)C(=O)N3CCCC[C@H]3C(=O)O[C@H](/C(C)=C/C3CC[C@@H](OCC(=O)Nc4ccc(N5CCOCC5)cc4)[C@H](OC)C3)[C@H](C)[C@@H](O)CC1=O)[C@H](C)C[C@@H]2OC` (some centres undefined), the values for the negative-log IC50 (pIC50) in test [1] and in test [2] were 9.24 and 7.72, respectively.

On to `CC[C@@H]1/C=C(\C)C[C@H](C)C[C@H](OC)[C@H]2O[C@@](O)(C(=O)C(=O)N3CCCC[C@H]3C(=O)O[C@H](/C(C)=C/C3CC[C@@H](OCC(=O)Nc4ccncc4)[C@H](OC)C3)[C@H](C)[C@@H](O)CC1=O)[C@H](C)C[C@@H]2OC` (some centres undefined), for which the results for the negative logarithm of the IC50 (pIC50) in test [1] and in test [2] were 9.80 and 8.49, respectively.

As for `CC[C@@H]1/C=C(\C)C[C@H](C)C[C@H](OC)[C@H]2O[C@@](O)(C(=O)C(=O)N3CCCC[C@H]3C(=O)O[C@H](/C(C)=C/[C@@H]3CC[C@@H](O)[C@H](OC)C3)[C@H](C)[C@@H](O)CC1=O)[C@H](C)C[C@@H]2OC` [ASCOMYCIN], in test [3], the ED50 turned out to be 0.3 mg/kg/day. The compound further showed a negative-log IC50 (pIC50) in test [2] of 8.68.

For the compound `CC[C@@H]1/C=C(\C)C[C@H](C)C[C@H](OC)[C@H]2O[C@@](O)(C(=O)C(=O)N3CCCC[C@H]3C(=O)O[C@H](/C(C)=C/C3CC[C@@H](OCC(=O)Nc4ccc(OC)cc4)[C@H](OC)C3)[C@H](C)[C@@H](O)CC1=O)[C@H](C)C[C@@H]2OC` (some centres undefined), the figures for the pIC50 in test [1] and in test [2] were 10.40 and 7.30, respectively.

For `CC[C@@H]1/C=C(\C)C[C@H](C)C[C@H](OC)[C@H]2O[C@@](O)(C(=O)C(=O)N3CCCC[C@H]3C(=O)O[C@H](/C(C)=C/C3CC[C@@H](OCC(=O)Nc4ccc(Cl)cc4)[C@H](OC)C3)[C@H](C)[C@@H](O)CC1=O)[C@H](C)C[C@@H]2OC` (some centres undefined), the pIC50 is 10.15 in test [1] and 6.74 in test [2].

In the case of `CC[C@@H]1/C=C(\C)C[C@H](C)C[C@H](OC)[C@H]2O[C@@](O)(C(=O)C(=O)N3CCCC[C@H]3C(=O)O[C@H](/C(C)=C/C3CC[C@@H](OCC(=O)Nc4ccc(C(F)(F)F)cc4)[C@H](OC)C3)[C@H](C)[C@@H](O)CC1=O)[C@H](C)C[C@@H]2OC` (some centres undefined), the pIC50 in test [1] is 9.64; in test [2], 6.24.
